According to the EternaBench riboswitch data:

System: MS2 coat protein
Assay: apparent Kd, MS2 coat protein; higher = weaker binding; RNA-MaP array; FMN 200 µM where present
Method in brief: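 The titrant was SNAP-549-labelled MS2 coat protein, run from 0.7 or 1.5 nM in doubling steps to 3 µM. It was applied to designs transcribed by stalled E. coli RNA polymerase on Illumina sequencing-chip clusters, without ligand first and then with constant ligand, in 100 mM Tris-HCl pH 7.5, 80 mM KCl, 4 mM MgCl2, BSA, DTT, yeast tRNA and Tween-20. The apparent Kd is the median of filtered per-cluster binding-curve fits, with green signal normalised to red-channel RNA signal and control-cluster median Fmax.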

[1] = designed as: OFF switch for flavin mononucleotide, no ligand
[2] = ligand present: flavin mononucleotide, designed as: OFF switch for flavin mononucleotide
[3] = designed as: ON switch for flavin mononucleotide, no ligand
[4] = ligand present: flavin mononucleotide, designed as: ON switch for flavin mononucleotide

Sequence: GCAUCGUCGACUGAUAAUGAGCCUAGAAGGCGGACAUGAGGAUCACCCAUGUCUGAUCCUCGGCCCGAGGAUAUAGGUUAAUGA
- apparent Kd [1]: 12.1 nM
- apparent Kd [2]: 8.65 nM

Sequence: UUUACUAACGAAGGAUAUGGUUACAUGAGGAUCACCCAUGUAUGUAUAUUGAUCUAGUAUUUUAACCAGAAGGUCGUGAUUUUU
- apparent Kd [1]: 31.6 nM
- apparent Kd [2]: 45.3 nM

Sequence: GAAAAACAUGAGGAUCACCCAUGUAAAAAAAUGGGAGGAUAUACAAAGACGAAAGUCAAAGUAGAAGGCCUGAAAG
- apparent Kd [3]: 54.9 nM
- apparent Kd [4]: 20.7 nM

Sequence: CUUCAGUCAGGAUAUGUUAAUCUCGCCACUCCGCGAACCGGACAGAAGGGACAUGAGGAUCACCCAUGUUAAAC
- apparent Kd [1]: 30.4 nM
- apparent Kd [2]: 19.5 nM

Sequence: UCUCAACAUGAGGAUCACCCAUGUGAGGAUAUGAUGCAGCAGUGGUCUACGCUGUGCAUCAGAAGGCACAUGUG
- apparent Kd [1]: 137 nM
- apparent Kd [2]: 48.2 nM

Sequence: UGAGAGUCAGGAUAUCGAAGGUAGUGGAGAGGAGUGUGGUACGAGAAGGGACAUGAGGAUCACCCAUGUAGGUG
- apparent Kd [1]: 322 nM
- apparent Kd [2]: 276 nM

Sequence: UUGUUUUGAAAUUAACAUGAGGAUCACCCAUGUCUUGACACAGAGGAUAUACAUGAAUGUAGGUAGUAGAAGGCUGUUUAGUGU
- apparent Kd [3]: 79.5 nM
- apparent Kd [4]: 60 nM

Sequence: AUUAUACAUGAGGAUCACCCAUGUCAACAAAGUCGAGGAUAUGGGCAAAUAAAAUAAGAACCAGAAGGCGAAUAAU
- apparent Kd [3]: 238 nM
- apparent Kd [4]: 61 nM

Sequence: GUUUUCGCAUGAGGAUAUGCUCGCAUUUCAAGAGCAGAAGGUAUGUCUAUAGACAUGAGGAUCACCCAUGUAUUUAUCAUUGAA
- apparent Kd [3]: 273 nM
- apparent Kd [4]: 118 nM

Sequence: GGAUAGGACAGAGGAUAUACGUGCUAGAGAUACUAGCAACAUUUCCUCACAUGAGGAUCACCCAUGUAGAAGGCUGUCCUAUCG
- apparent Kd [1]: 8.16 nM
- apparent Kd [2]: 190 nM

Sequence: UUGAACGUCGUAGGAUAUGUAGGAUAUUCCUACAUGAGGAUCACCCAUGUUGACAUGGAAGAAGGACAGAAGGACGAUGUCCAU
- apparent Kd [3]: 567 nM
- apparent Kd [4]: 7.77 nM

Sequence: GCUACGCCUGACAUGAGGAUCACCCAUGUUAGAUUGUUAUGUCAGGAUAUUGUCUAGAAACUAGACAAGAAGGGAUGUGUAGCU
- apparent Kd [3]: 728 nM
- apparent Kd [4]: 66.5 nM

Sequence: CUUUUGUGAGGAUAUUAGUAGUAAAAAAAUAAAAUUACUACUGAGAAGGCACAUGAGGAUCACCCAUGUUCCUC
- apparent Kd [1]: 31.4 nM
- apparent Kd [2]: 213 nM

Sequence: UAGAUGGGAGGAUAUGCGUAGAUACGGAUUCGUGUAGUGCUACAUGAGGAUCACCCAUGUAGAAGGCCCGUCUU
- apparent Kd [1]: 15.2 nM
- apparent Kd [2]: 18.3 nM

Sequence: GGUCCAUAAUGAGGAUAUGGCACCUUAUUGGUGCCAGAAGGCAUGUCUAUAGACAUGAGGAUCACCCAUGUAAUAAAUUGGACC
- apparent Kd [3]: 435 nM
- apparent Kd [4]: 43.3 nM

Sequence: GUCAUGUCAGGAUAUGCUUAUGAUGGGUGCUCAGACAUGAUGCAGAAGGGACAUGAGGAUCACCCAUGUACUGU
- apparent Kd [1]: 62.5 nM
- apparent Kd [2]: 62.5 nM

Sequence: GUACGUGGACAGAAGGUGACAUGAGGAUCACCCAUGUUAGUUGAGGUAUCAGCGAUCUGCGUGAUUGAGGAUAUGUCUGCGGGC
- apparent Kd [1]: 11.9 nM
- apparent Kd [2]: 11.7 nM

Sequence: CACAAGAAAGUCGAAGGUUGAAGUAGAAGGACAACAACAUGACAUGAGGAUCACCCAUGUGCCAUGUAGGAUAUGCUUUAAUCG
- apparent Kd [1]: 9.14 nM
- apparent Kd [2]: 8.28 nM

Sequence: GUCGGAAACGACAAUGAUAGGACUGAGGAUAUACGUAUAAAUAUCCUCACAUGAGGAUCACCCAUGUAGAAGGCAGUCCUAUCU
- apparent Kd [1]: 13.2 nM
- apparent Kd [2]: 167 nM

Sequence: GAUUGAACCCAGAAGGCAUGAUCCACAUGAGGAUCACCCAUGUCGGUGAUGAGGAUAUGGCAUCGUCGCGCAGGGCACUAAUGA
- apparent Kd [3]: 590 nM
- apparent Kd [4]: 119 nM

Sequence: CCGUGGCAAGGAUAUACAUAGGAGAGGAAGGCAAGAGGUGGACAUGAGGAUCACCCAUGUAGAAGGUGCAGAUC
- apparent Kd [1]: 226 nM
- apparent Kd [2]: 236 nM

Sequence: GGGAGGGAUACAGGAUAUAUGACAUGAGGAUACAUGAGACAUACAAACAUGAGGAUCACCCAUGUAUAGAAGGGUAAGGGAGGG
- apparent Kd [1]: 173 nM
- apparent Kd [2]: 240 nM

Sequence: GGAGAACAUGAGGAUCACCCAUGUGAGAGGGAUGUAGGAUAUGUGAGGAGUAAAGGAGGGACAGAAGGACAGAGAU
- apparent Kd [3]: 45.8 nM
- apparent Kd [4]: 43.8 nM

Sequence: AAUAAAAUGAUGUUACAUGAGGAUCACCCAUGUAAGUGAUGGAGAAGGUCCCACGACUUGGGCGGGAAGGAUAUUCAGAGCAUA
- apparent Kd [3]: 16.8 nM
- apparent Kd [4]: 10.3 nM

Sequence: UGUCAGUAACAAGGAUAUUGGAGUUAAUGGCUACGAGAAGGUGUUACAUGAGGAUCACCCAUGUCCUCGCCUGUAGCAAGGACA
- apparent Kd [1]: 87.2 nM
- apparent Kd [2]: 567 nM

Sequence: GAGUCUCUAUUAGAACCGAUACGAACAUGAGGAUCACCCAUGUAGGAUAUGCUAAAAGUUGUGUUGCAGAAGGACAUUUAAAGC
- apparent Kd [1]: 10.6 nM
- apparent Kd [2]: 9.89 nM

Sequence: CGUCUGUGAGGAUAUGGUAUCGUUUACAUGAGGAUCACCCAUGUUUCAUGGGACUAGAGACUAGAAGGUACUGACG
- apparent Kd [1]: 1310 nM
- apparent Kd [2]: 870 nM

Sequence: AUUUAUGGCCAGAAGGACAUGAGGAUCACCCAUGUAGGAUAUGGACGAUUUUACUCGGCGGUUCGUUUAGGAAGCACCGGCGGU
- apparent Kd [3]: 8.58 nM
- apparent Kd [4]: 5.91 nM

Sequence: AAAAAACAUGAGGAUCACCCAUGUAAGGAUAUCGUGCAGAAAAAAAAAAAAAACUGCACGAGAAGGUACAAGGA
- apparent Kd [1]: 74.4 nM
- apparent Kd [2]: 108 nM

Sequence: GCCAUCGCAUGAGGAUAUGCUCGGGUUUCCCGAGCAGAAGGCAUGUCAUAAGACAUGAGGAUCACCCAUGUAGUUAAGAUGGCA
- apparent Kd [3]: 813 nM
- apparent Kd [4]: 35.9 nM

Sequence: UUGCAGUGCGGGUAGGAUAUGUAGGGUGGUACAUGAGGAUCACCCAUGUGUCCACCCUUCGACCGGCAGAAGGGCCUAUCACUGC
- apparent Kd [3]: 17.1 nM
- apparent Kd [4]: 15.6 nM

Sequence: UUAAUUAAUUAAUUGCAGAAUUACAUGAGGAUCACCCAUGUAUAGGAUAUCGUCAGGAAUACUGACGAGAAGGAUACAAACUGC
- apparent Kd [1]: 17.9 nM
- apparent Kd [2]: 20.7 nM

Sequence: UUCAACGAUGAAGGAUAUGUAUAAACAUGAGGACAUGAGGAUCACCCAUGUUGAUCACCCAUGUAGCAGAAGGUCAACAUGAGG
- apparent Kd [3]: 360 nM
- apparent Kd [4]: 142 nM

Sequence: GGUCCGUAACAGAAGGCCGUAACUGGCGGUGGCGGAGGAUAUGUGGGCGGCCCUUGACAACAUGAGGAUCACCCAUGUAUGUAA
- apparent Kd [3]: 41.3 nM
- apparent Kd [4]: 113 nM

Sequence: AUGCUAUACGAAGGAUAUGGUUACAUGAGGAUCACCCAUGUUAUGAUUGGGUACAUGAAAAGGUUCCAGAAGGUCGUAUAGCUA
- apparent Kd [1]: 1210 nM
- apparent Kd [2]: 736 nM

Sequence: AAGUACGUAAAGAAGGCGCGGGCAACCAUUCUGCGAGGAUAUUUACAUGAGGAUCACCCAUGUGCAUGGGAUCGAGAAGAAUUG
- apparent Kd [1]: 159 nM
- apparent Kd [2]: 41.9 nM

Sequence: GCACUGCAGCGGCGCACGAGACAUGAGGAUCACCCAUGUGACAGAAGGGACUUGUUAAAGGUAGGUCAGGAUAUGUCUUAAAAG
- apparent Kd [3]: 219 nM
- apparent Kd [4]: 65.8 nM

Sequence: AAUAUAAAGAGCUGGACCUUAAUAACAUGAGGAUCACCCAUGUAGGAUAUCAGCACGAUAAGUGCUGAGAAGGACAUCCAGCUC
- apparent Kd [1]: 14.4 nM
- apparent Kd [2]: 15.1 nM

Sequence: AUUGACUGAGGAUAUUGUACUGCUGACAUGAGGAUCACCCAUGUAUGCUAACUCGGCCGUCGAGAAGGCAGUCAUG
- apparent Kd [1]: 29.2 nM
- apparent Kd [2]: 17.3 nM

Sequence: GCGUAUGAAAAUAUGUCUGAGGGCAGAAGGCACAUGAGGAUCACCCAUGUAACGAUCUCUUCAAGUGAGGAUAUGUGCUCAUUG
- apparent Kd [1]: 31.8 nM
- apparent Kd [2]: 113 nM

Sequence: ACCUGGAUAGGAUAUACAUGAGGAUCACCCAUGUGACUCAGGCCAGGGAAGUACUUCGGUAGAAGGGUCCAGUA
- apparent Kd [1]: 18.2 nM
- apparent Kd [2]: 20.7 nM

Sequence: AACGCGUCAGGAUAUGCCAUAAAUUACGUAGUACGACCAUAGUAGAAGGGACAUGAGGAUCACCCAUGUGGGUA
- apparent Kd [1]: 177 nM
- apparent Kd [2]: 137 nM

Sequence: UGAACAAUGUAGAAGGCCCAUAUUUAUAUAUAGGGAGGAUAUACAUGAGGAUCACCCAUGUAAAGAGCAAGAGGACUUGACAGA
- apparent Kd [1]: 9.27 nM
- apparent Kd [2]: 15.7 nM

Sequence: GUAGCACAUGAUUUACAUGAGGAUCACCCAUGUAACAUGGGUAAGGAUAUUGAUGUGAAGUUAAUCAAGAAGGUACUAUGCUAC
- apparent Kd [3]: 9.65 nM
- apparent Kd [4]: 6.35 nM

Sequence: CUAAAUCAUGUAGGAUAUGCGUGGCGAAGCUAUGCAGAAGGACAUGAGGAUCACCCAUGUCAAAAUUUCUGCGUACAGACGGAA
- apparent Kd [1]: 15.5 nM
- apparent Kd [2]: 30.7 nM

Sequence: UGAUACAUGAGGGUCUCCCAUGACAUGAGGAUCACCCAUGUGCAGGAUAUACGUGUGAUGGUAUAGUAGAAGGGCAGUCUAUGU
- apparent Kd [1]: 102 nM
- apparent Kd [2]: 133 nM

Sequence: AAAUACCGGUGAGGAUAUUUUUAAUAGAGCUUUAUGAUAUACAUGAGGAUCACCCAUGUUACGUUAAAGAAGGCAUCGGAUAAA
- apparent Kd [1]: 18.4 nM
- apparent Kd [2]: 16.6 nM

Sequence: AACGUUCGAGGAUAUGUGGCGCUGCACAUGAGGAUCACCCAUGUGAGGACUUGCAGCAUCACAGAAGGUGACCUGC
- apparent Kd [1]: 94 nM
- apparent Kd [2]: 84.6 nM

Sequence: CAUACCUGUGAAGGAUAUACGUUGUUAGCUACCGUAGAAGGUCACAUGAGGAUCACCCAUGUCAAGGCAAGAACAUGAUCCGAA
- apparent Kd [1]: 304 nM
- apparent Kd [2]: 566 nM

Sequence: UCGUUGUCAGGAUAUCGUGUAUUCAACUUUAGUUUUAUAUUCGAGAAGGGACAUGAGGAUCACCCAUGUUACGU
- apparent Kd [1]: 133 nM
- apparent Kd [2]: 257 nM

Sequence: UGGUACUAGGGAGGAUAUGGGAAGAUACAUGAGGAUCACCCAUGUUUAAGAAUGCCAAGAGGCAACUAGAAGGCCCUAGUACCU
- apparent Kd [3]: 384 nM
- apparent Kd [4]: 17.8 nM

Sequence: UCUAUGCAGACCCUUAUAAAACAUGAGGAUCACCCAUGUGAGAGAAGGGCCUAACGGCAGAGAAGGCAGGAUAUCUUAUGAUGG
- apparent Kd [1]: 7.46 nM
- apparent Kd [2]: 12.9 nM

Sequence: ACUAUACGAGGAUAUGCUGUCAGUACUCAGAGGUUAAUGUGACAUGAGGAUCACCCAUGUAGAAGGCGUUUACU
- apparent Kd [1]: 34.2 nM
- apparent Kd [2]: 23.8 nM

Sequence: CUACCUUAUGAGAAGGCGGUCAUGAAACAUGAUCGAGGAUAUCAUGUAAACAUGAGGAUCACCCAUGUAUGGGUAUUAUGGUAU
- apparent Kd [3]: 146 nM
- apparent Kd [4]: 26.4 nM

Sequence: GUGUACAGAGGAUAUAUAUGAGCUAGGAAACUAGCAAGAUCACAUGAGGAUCACCCAUGUAGAAGGCUGUACAC
- apparent Kd [1]: 114 nM
- apparent Kd [2]: 1210 nM
